From PubChem BioAssay
TRPC4 act: TRPC4 (mouse) channel activation | HEK293 TRPC4beta/mu-opioid, Fluo4 calcium fluorescence; stronger effect = higher value | B-score at 10 µM | actives 0.49% (n = 310,000) | AID 2237;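 active = B-score above 5 SD of library B-scores, and initial fluorescence ratio not above library mean plus 5 SD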;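 note: positive B-score marks a calcium rise read as TRPC4 activation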
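Assay system: HEK293 stable line with TRPC4beta plus mu-opioid receptor. Times: dye 45 min RT, read 110 s. Measured by: kinetic Fluo4 calcium fluorescence. Measure: B score of integrated ratio. Controls: assay buffer as low control, maximal DAMGO as high control.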
TRPC4 inh: TRPC4 (mouse) channel inhibition; Q9QUQ5; HEK293 TRPC4beta/mu-opioid, DAMGO-evoked Fluo4 calcium flux; stronger effect = lower value; B-score at 10 µM; actives 0.39% (n = 300,000); AID 2247;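 active = B-score over 3 SD under the library average, no early fluorescence shift, positive overall ratio signal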
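Assay system: HEK293 cells with stable TRPC4beta plus mu-opioid receptor expression; Probe or stimulus: DAMGO in two steps, submaximal then maximal; Dosing: single-point compound dosing; Measured by: Fluo4 calcium-dye fluorescence, kinetic read; Read-out basis: B score from integrated Fluo4 fluorescence ratio.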
TRPC4 PAM: allosteric potentiators of mouse TRPC4 channel; Q9QUQ5; HEK293 TRPC4beta/mu-opioid, DAMGO EC20, Fluo-4 Ca2+ flux; stronger effect = higher value; B-score at 10 µM; actives 0.42% (n = 310,000); AID 2227;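 active = B-score of calcium response area above 5 SD of library B-scores, with initial fluorescence ratio within 5 SD of library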;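 note: B-score of integrated fluorescence ratio over time as area under calcium response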
TRPC6 inh: blocks the mouse TRPC6 cation channel. HEK293-TRPC6, membrane potential dye, ACh-evoked depolarization; stronger effect = lower value. actives 1.1% (n = 310,000). B-score at 10 µM. Q61143;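 active = B-score under library mean minus 3 SD, initial fluorescence not abnormally high, positive integrated signal ratio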;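 note: B-score derived from integrated fluorescence ratio over the kinetic read; more negative B-score means stronger inhibition of depolarization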
Kir21 inh: blocks the mouse Kir2.1 inward-rectifier potassium channel; HEK293-Kir2.1, FluxOR thallium flux fluorescence; stronger effect = lower value; P35561; actives 0.85% (n = 310,000); B-score at 10 µM;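 active = fluorescence ratio B-score at or below minus 3 SD of library scores, with starting-brightness B-score within 2 SD, cut at about -4.2 in these data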;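 note: channel flux triggered by added potassium and thallium sulfate stimulus; B-score of peak minus minimum fluorescence over baseline after thallium stimulus; more negative B-score means stronger Kir2.1 block with less thallium influx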
Target sequence (P35561 whole entry, looked up): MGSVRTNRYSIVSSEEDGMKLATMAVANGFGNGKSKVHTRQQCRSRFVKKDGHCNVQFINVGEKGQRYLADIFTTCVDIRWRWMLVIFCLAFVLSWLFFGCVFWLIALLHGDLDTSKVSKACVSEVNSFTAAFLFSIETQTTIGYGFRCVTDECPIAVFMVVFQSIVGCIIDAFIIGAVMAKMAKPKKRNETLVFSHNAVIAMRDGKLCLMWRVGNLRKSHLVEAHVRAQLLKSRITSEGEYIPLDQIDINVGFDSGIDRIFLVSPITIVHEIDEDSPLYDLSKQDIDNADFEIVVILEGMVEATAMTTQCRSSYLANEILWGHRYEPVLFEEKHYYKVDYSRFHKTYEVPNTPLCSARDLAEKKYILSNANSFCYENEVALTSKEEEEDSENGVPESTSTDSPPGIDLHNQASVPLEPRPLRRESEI
TRPC6 act: activates the mouse TRPC6 cation channel | HEK293-TRPC6 membrane potential dye fluorescence; stronger effect = higher value | B-score at 10 µM | actives 0.13% (n = 310,000);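 active = B-score of the integrated fluorescence ratio above library mean plus 3 SD, and starting fluorescence ratio within library mean plus 5 SD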;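 note: higher score means more depolarization so channel activation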
* = called active by the depositor; i = inactive. Sampled rows, rich in hits. Any-hit rate of the full collection: about 3%.

SMILES	TRPC4 act	TRPC4 inh	TRPC4 PAM	TRPC6 inh	Kir21 inh	TRPC6 act
Cc1ccc(N2C(=O)N3[C@H](c4ccc(F)cc4)[C@@H]4C(=O)N(C5CCCCC5)C(=O)[C@@H]4[C@]3(Cc3ccccc3)C2=O)cc1	i	i	i	i	0.02	i
Cc1cccc(C(=O)NCC(c2cccs2)N2CCOCC2)c1 (stereo not drawn)	i	i	i	i	-1.3	i
O=S(=O)(c1ccc(Cl)cc1)N1CCN2CCCC2C1 (stereo not drawn)	98*	i	34*	i	1.9	i
CC1=CC(C)(C)n2c(O)c(N=N)c3c(C)c(C)cc1c32	i	i	i	i	1.1	i
O=C(COc1ccccc1[N+](=O)[O-])N/N=C/c1cccs1	i	i	i	i	1.7	i
COc1ccccc1CN(C(=O)CNC(=O)c1ccco1)C(C(=O)NCC1CCCO1)c1ccccc1 (stereo not drawn)	i	i	i	i	-1.5	i
CCCn1c2c(c(=N)c3c1CCC3)CCCC2	i	i	i	i	-1.6	i
CN(C)CCOc1ccc2c(c1)Sc1ccccc1CC2=O	i	i	i	i	-5.2*	i
Cc1c(NC(=O)C(C)N2C(=O)NC3(CCC(C)CC3)C2=O)c(=O)n(-c2ccccc2)n1C (stereo not drawn)	i	i	i	i	-0.15	i
Cc1cccc2cc(C(c3nnnn3Cc3ccccc3)N3CCN(C)CC3)c(=O)[nH]c12 (stereo not drawn)	47*	i	i	i	0.4	i
COc1ccc(OC)c(Cc2nnc(CCC(=O)NC3C4CC5CC(C4)CC3C5)o2)c1 (stereo not drawn)	i	i	i	i	-1.2	i
O=C(COC(=O)CNS(=O)(=O)c1ccc(F)c(F)c1F)Nc1ccc(OC(F)F)cc1	i	i	i	i	0.41	i
COc1cc(CNC(C)(C)CO)cc(Br)c1OCc1ccc(Cl)cc1Cl	i	i	i	i	-10*	i
CC1CC(C)CN(CCCNS(=O)(=O)c2ccc3c(c2)oc(=O)n3C)C1 (stereo not drawn)	49*	i	i	i	-2.1	i
Cc1ccc(-n2c(C)cc(C(=O)COc3c(CO)cc(F)cc3CO)c2C)cc1C	i	i	i	i	-7.7*	i
COc1ccc(NC(=O)CN(C)C(=O)C(C)N2C(=O)c3ccccc3C2=O)cc1 (stereo not drawn)	i	i	i	i	1.4	i
OCC1CCCN(c2nc(CN3CCCCC3)nc3scc(-c4ccccc4)c23)C1 (stereo not drawn)	i	i	i	i	-3.8	i
Cc1ccccc1NC(=O)C(=O)NNC(=O)COc1ccc2ccccc2c1	i	i	i	i	-0.02	i
Cc1ccccc1S(=O)Cc1ccc(C(=O)NCCN2CCOCC2)o1 (stereo not drawn)	i	i	i	i	-0.35	i
COc1ccccc1CNC(=O)C1CC2Cn3c(nc4cc(C)c(C)cc43)C2N1C (stereo not drawn)	i	i	i	i	-1.3	i
O=C(Nc1ccc(F)cc1)c1cc(-c2ccccn2)nc2c(Cl)cccc12	i	i	i	i	-0.68	i
CC1CC(C)CN(CCOCCSc2ccc(Cl)cc2)C1 (stereo not drawn)	i	i	i	i	-4.5*	i
CC(=O)Nc1ccc(C(=O)CN2CCN(c3ccccc3)CC2)cc1	i	i	i	i	0.45	i
Cc1csc(/C(=N/OC(=O)c2ccco2)C(N)=O)n1	i	i	10*	i	-0.67	i
CCCN1CCN(CCCNC(=O)c2ccc3c(=O)n(CCc4ccccc4)c(=O)[nH]c3c2)CC1	i	i	i	i	-1.7	i
SMILES	TRPC4 act	TRPC4 inh	TRPC4 PAM	TRPC6 inh	Kir21 inh	TRPC6 act
CN(C)CCN(C(=O)c1cccc2ccccc12)c1nc2cc3c(cc2s1)OCO3	73*	i	i	i	2.1	i
COc1cc(CNCCc2ccccc2)cc(Br)c1OCC(=O)Nc1ccccc1C	i	i	i	i	-11*	i
O=C(NCc1ccccc1)/C(=C/c1ccccc1)NC(=O)c1ccco1	i	i	i	i	0.24	i
COc1cc2c(cc1OC)CN(c1ccc(-c3ccccc3OC)nn1)CC2	i	i	i	i	-0.05	i
COc1ccccc1N1CCN(CCCNC(=O)Nc2ccccc2)CC1	i	-6*	i	i	-0.28	i
OC(CNC1Cc2ccccc2C1)COc1ccc(Cl)cc1 (stereo not drawn)	i	i	i	i	-4.2*	i
O=C(c1ccco1)N1CCN(C(=O)c2ccccc2OC(=O)C23CC4CC(CC(C4)C2)C3)CC1	i	i	i	i	0.22	i
Cc1cc(OCC(=O)NNC(=O)c2cccnc2)cc(C)c1Cl	i	i	i	i	-2.7	i
CN1CCCN(Cc2cccc3ccccc23)CC1	i	i	23*	i	-0.72	i
Cc1nn(C(=O)c2cccnc2)c(C)c1Sc1ccccc1	i	-6*	i	i	-0.36	i
COc1cc2c(cc1OC)CN(c1ccc3ccccc3n1)CC2	i	i	i	i	-11*	i
Oc1cccc(CCC2CCCCN2Cc2cn[nH]c2-c2ccc3c(c2)OCO3)c1 (stereo not drawn)	43*	i	i	i	0.25	i
OC(CNCCc1ccccc1)COc1ccc(OCC(O)CNCCc2ccccc2)cc1 (stereo not drawn)	i	i	22*	i	-11*	i
CCOC(=O)C1CCN(Cc2cn(C)nc2-c2ccc(Oc3ccccc3)cc2)CC1	i	i	i	i	-0.22	i
CCOC(=O)C1=C(C)N(CC)C(=S)NC1c1ccc(Cl)cc1 (stereo not drawn)	i	i	i	i	-7.1*	i
C#CCOCCOCCOCCNc1nc(N2CCN(C(=O)[C@H](CCCCN)n3cc(C(N)CO)nn3)CC2)nc(N2CCN(C(=O)[C@H](CCCCN)n3cc(C(N)COC(=O)C(F)(F)F)nn3)CC2)n1 (stereo partly drawn)	i	i	i	i	1.2	i
CCOC(=O)c1sc2nc(CC(=O)OC)nc(NCc3ccc(F)cc3)c2c1C	98*	-9*	i	i	0.38	i
Cc1nc(N2CCN(C)CC2)c2c3c(sc2n1)CCCC3	i	i	i	-5.4*	-0.11	i
CCC(=O)c1ccc(N2CCN(C(=O)c3ccccc3F)CC2)c(F)c1	i	i	i	i	0.73	i
CCOC(=O)c1c(NC(=O)CSc2nc3ccc(C)cc3[nH]2)sc2c1CC(C)(C)NC2(C)C	i	i	i	i	-4.8*	i
